Measurements taken from publication PMC9851031 (ACS Omega, 2023).

Legend:
Assay type in all cases: in vivo
Swiss albino mice = assay: Acute toxicity; conditions: for number of animals dead/tot number of animals tested: i.p., observed 24 h
Method in brief: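 Albino mice, five per cage, on a 12 h light/dark cycle, fasted overnight. Acute toxic-class testing followed OECD 423. Deaths and signs of toxicity were recorded after dosing to estimate the median lethal dose.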

[1] = system: MES-induced seizure in albino mice; assay: Maximum electroshock; conditions: i.p. in mice, 4.0 h; doses 30, 100, 300 mg/kg
Method in brief: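 Albino mice, fasted overnight, received test compound i.p. in PEG-200 at 30, 100 and 300 mg/kg. Electroshock was 60-cycle alternating current, 50 mA for 0.25 s, delivered via ear-clip electrodes, with testing at 0.5 and 4 h after dosing. Protection meant abolition of hind limb tonic extension. The minimum dose protecting more than half of animals (n = 5) was recorded.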

albino mice = assay: Rotarod neurotoxicity test; conditions: doses 30, 100, 300 mg/kg; for neurotoxicity minimum dose: i.p. in mice
Method in brief: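 Albino mice of either sex, housed five per cage on a 12 h light/dark cycle and fasted overnight, were first trained to balance on a 3.2 cm diameter rod turning at 6 rpm. Trained mice then received test compound i.p. in PEG-200 at 30, 100 or 300 mg/kg. Neurotoxicity was scored as failure to stay on the rod for at least 1 min in each of three successive trials.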

mice = assay: Antidepressant activity: locomotor activity by actophotometer; conditions: for depressant effect (in words): actophotometer, 100 mg/kg; for % reduction in locomotor activity / locomotor activity score, after treatment means ± SEM: n = 5, 5 min
Method in brief: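 Actophotometer test in mice. Test compound at 100 mg/kg or diazepam standard was given intraperitoneally. Locomotor activity scores were taken at baseline and after treatment over a 5 min span, n = 5. Percent reduction in locomotor activity was calculated against control. Data are mean ± SEM, analysed by one-way ANOVA with Dunnett's test.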

[2] = 100 mg/kg, after a few minutes of administration

SMILES | number of animals dead/tot number of animals tested (Swiss albino mice; dosage 5 mg/kg) | number of animals dead/tot number of animals tested (Swiss albino mice; dosage 30 mg/kg) | number of animals dead/tot number of animals tested (Swiss albino mice; dosage 100 mg/kg) | number of animals dead/tot number of animals tested (Swiss albino mice; dosage 300 mg/kg) | HLTE (MES) minimum dose for antiepileptic potential [1] | acute toxicity observation (Swiss albino mice; [2]) | acute toxicity observation (Swiss albino mice; 300 mg/kg body weight, 24 h) | neurotoxicity minimum dose (albino mice; 0.5 h) [mg/kg] | neurotoxicity minimum dose (albino mice; 4.0 h) [mg/kg] | neurotoxicity (in words) (albino mice) | depressant effect (in words) (mice) | % reduction in locomotor activity (mice; dose 100 mg/kg) [%] | locomotor activity score, after treatment means ± SEM (mice; dose 100 mg/kg) | % reduction in locomotor activity (mice; 4 mg/kg (intraperitoneally)) [%] | locomotor activity score, after treatment means ± SEM (mice; 4 mg/kg (intraperitoneally))
COc1ccc(-c2nc3ccccc3s2)cc1OCc1nnc(-c2ccc(N)cc2)o1 [6a, 4-[5-(5-Benzothiazol-2-yl-2-methoxy-phenoxymethyl)-[1,3,4]oxadiazol-2-yl]-phenylamine] | 0/3 | 0/3 | 0/3 | 0/3 | – | – | – | – | – | – | – | – | – | – | –
COc1ccc(-c2nnc(COc3cc(-c4nc5ccccc5s4)ccc3OC)o2)cc1 [6b, 2-{4-Methoxy-3-[5-(4-methoxy-phenyl)-[1,3,4]oxadiazol-2-ylmethoxy]-phenyl}-benzothiazole] | 0/3 | 0/3 | 0/3 | 0/3 | failed to exhibit activity | – | – | – | – | – | – | – | – | – | –
COc1ccc(-c2nc3ccccc3s2)cc1OCc1nnc(-c2ccc(Br)cc2)o1 [6c, 2-{3-[5-(4-Bromo-phenyl)-[1,3,4]oxadiazol-2-ylmethoxy]-4-methoxy-phenyl}-benzothiazole] | 0/3 | 0/3 | 1/3 | 2/3 | failed to exhibit activity | slight spasmodic behavior | mortality with involuntary movements | 300 | 300 | – | – | – | – | – | –
COc1ccc(-c2nc3ccccc3s2)cc1OCc1nnc(-c2ccccc2)o1 [6d, 2-[4-Methoxy-3-(5-phenyl-[1,3,4]oxadiazol-2-ylmethoxy)-phenyl]-benzothiazole] | 0/3 | 0/3 | 0/3 | 2/3 | – | – | mortality with involuntary movements | – | – | – | – | – | – | – | –
COc1ccc(-c2nc3ccccc3s2)cc1OCc1nnc(Cc2ccccc2)o1 [6e, 2-[3-(5-Benzyl-[1,3,4]oxadiazol-2-ylmethoxy)-4-methoxy-phenyl]-benzothiazole] | 0/3 | 0/3 | 1/3 | 1/3 | – | slight spasmodic behavior | mortality with involuntary movements | – | – | – | – | – | – | – | –
COc1ccc(-c2nc3ccccc3s2)cc1OCc1nnc(-c2ccc(Cl)cc2)o1 [6g, 2-{3-[5-(4-Chloro-phenyl)-[1,3,4]oxadiazol-2-ylmethoxy]-4-methoxy-phenyl}-benzothiazole] | 0/3 | 0/3 | 0/3 | 1/3 | – | – | mortality with involuntary movements | – | – | – | – | – | – | – | –
COc1ccc(-c2nc3ccccc3s2)cc1OCc1nnc(-c2ccc([N+](=O)[O-])cc2)o1 [6h, 2-{4-Methoxy-3-[5-(4-nitro-phenyl)-[1,3,4]oxadiazol-2-ylmethoxy]-phenyl}-benzothiazole] | 0/3 | 0/3 | 0/3 | 0/3 | – | – | – | – | – | no neurotoxicity | not depressants | 0.37 | 373.4 ± 3.85^ns | – | –
COc1ccc(-c2nc3ccccc3s2)cc1OCc1nnc(C(c2ccccc2)c2ccccc2)o1 [6i, 2-[3-(5-Benzhydryl-[1,3,4]oxadiazol-2-ylmethoxy)-4-methoxy-phenyl]-benzothiazole] | 0/3 | 0/3 | 0/3 | 1/3 | – | – | mortality with involuntary movements | – | – | – | – | – | – | – | –
COc1ccc(-c2nc3ccccc3s2)cc1OCc1nnc(-c2cc([N+](=O)[O-])cc([N+](=O)[O-])c2O)o1 [6j, 2-[5-(5-Benzothiazol-2-yl-2-methoxy-phenoxymethyl)-[1,3,4]oxadiazol-2-yl]-4,6-dinitro-phenol] | 0/3 | 0/3 | 0/3 | 0/3 | – | – | – | – | – | no neurotoxicity | not depressants | 0.48 | 368.8 ± 2.63^ns | – | –
COc1ccc(-c2nc3ccccc3s2)cc1OCc1nnc(-c2c(C)cccc2C)o1 [6k, 2-{3-[5-(2,6-Dimethylphenyl)-[1,3,4]oxadiazol-2-ylmethoxy]-4-methoxy-phenyl}-benzothiazole] | 0/3 | 0/3 | 0/3 | 1/3 | – | – | mortality with involuntary movements | – | – | – | – | – | – | – | –
COc1ccc(-c2nc3ccccc3s2)cc1OCc1nnc(-c2ccc(O)cc2)o1 [6l, 4-[5-(5-Benzothiazol-2-yl-2-methoxy-phenoxymethyl)-[1,3,4]oxadiazol-2-yl]-phenol] | 0/3 | 0/3 | 0/3 | 0/3 | – | – | – | – | – | no neurotoxicity | not depressants | 0.73 | 375.8 ± 3.65^ns | – | –
COc1ccc(-c2nc3ccccc3s2)cc1OCc1nnc(-c2ccc(N(C)C)cc2)o1 [6m, {4-[5-(5-Benzothiazol-2-yl-2-methoxy-phenoxymethyl)-[1,3,4]oxadiazol-2-yl]-phenyl}-dimethylamine] | 0/3 | 0/3 | 0/3 | 0/3 | failed to exhibit activity | – | – | – | – | – | – | – | – | – | –
COc1ccc(-c2nc3ccccc3s2)cc1OCc1nnc(-c2c(OC)cccc2OC)o1 [6n, 2-{3-[5-(2,6-Dimethoxyphenyl)-[1,3,4]oxadiazol-2-ylmethoxy]-4-methoxy-phenyl}benzothiazole] | 0/3 | 0/3 | 0/3 | 0/3 | – | – | – | – | – | – | – | – | – | – | –
CN1C(=O)CN=C(c2ccccc2)c2cc(Cl)ccc21 [diazepam, reference compound] | – | – | – | – | – | – | – | – | – | – | – | – | – | 80.4 | 74.6 ± 2.65
O=C1NC(=O)C(c2ccccc2)(c2ccccc2)N1 [phenytoin, reference compound] | 0/3 | 0/3 | 0/3 | 0/3 | – | – | – | 100 | 100 | – | – | – | – | – | –
